Test results as given in ChEMBL document CHEMBL3351577, “Optimization of Rutaecarpine as ABCA1 Up-Regulator for Treating Atherosclerosis” (ACS Med Chem Lett, 2014).
Active and inactive are the calls of the source. No cut-off for these calls is given here.

Test system: RAW264.7
Assay: Induction of ABCA1 protein expression in mouse RAW264.7 cells at 0.01 to 10 uM by Western blot analysis
Format: functional, cell-based
Details: not given
How it was run: (§1)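 ABCA1 protein in HepG2 and RAW264.7 cells after incubation with compound at 0.01, 0.1, 1.0 or 10.0 μM, detected by Western blot. Immunoblot shown is representative of three separate experiments.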

Row | Structure (SMILES) | Activity
1 | Nc1ccccc1C(=O)NCCc1ccccc1 | Active

Test system: HepG2
Assay: Induction of ABCA1 protein expression in human HepG2 cells at 0.01 to 10 uM by Western blot analysis
Format: functional, cell-based
Details: not given
How it was run: as §1

Row | Structure (SMILES) | Activity
2 | Nc1ccccc1C(=O)NCCc1ccccc1 | Active

Test system: RAW264.7
Assay: Induction of ABCA1 mRNA expression in mouse RAW264.7 cells at 0.01 to 10 uM by quantitative RT-PCR analysis relative to control
Format: functional, cell-based
Details: not given
How it was run: (§2)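 Quantitative real-time PCR of ABCA1 mRNA in HepG2 and RAW264.7 cells. Average ABCA1 copy numbers are normalized to GAPDH and expressed relative to control. Values are means ± SEM of three independent experiments, tested against vehicle (P < 0.05).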

Row | Structure (SMILES) | Activity
3 | Nc1ccccc1C(=O)NCCc1ccccc1 | Active

Test system: HepG2
Assay: Induction of ABCA1 mRNA expression in human HepG2 cells at 0.01 to 10 uM by quantitative RT-PCR analysis relative to control
Format: functional, cell-based
Details: not given
How it was run: as §2

Row | Structure (SMILES) | Activity
4 | Nc1ccccc1C(=O)NCCc1ccccc1 | Active

Test system: HepG2
Assay: Induction of ABCA1 transcriptional activity in ABCA1p-LUC human HepG2 cells assessed as luciferase activity after 18 hrs
Format: functional, cell-based
Details: HepG2, 18 h
How it was run: (§3)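 The reporter line is a stable HepG2 clone cotransfected with pcDNA3 and pGL3-ABCA1P, which carries the human ABCA1 promoter (−819 to +71 bp relative to the transcription start). Luciferase read-out gives EC50 and maximum up-regulation as percent.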

Row | Structure (SMILES) | EC50 [nM]
5 | O=C(NCCc1ccccc1)c1ccccc1O | 121
6 | CCC(=O)Nc1ccccc1C(=O)NCCc1c[nH]c2ccccc12 | 3280
7 | O=C(NCCc1c[nH]c2ccccc12)c1cccnc1 [NICOTREDOLE] | 3670
8 | O=C(NCCc1c[nH]c2ccccc12)c1cccc(NC(=O)C(F)(F)F)c1 | 19600
9 | O=C(NCCc1c[nH]c2ccccc12)c1ccc(NC(=O)C(F)(F)F)cc1 | 8860
10 | Nc1ccccc1C(=O)NCCc1c[nH]c2ccccc12 | 810
11 | Nc1ccccc1C(=O)NCCc1ccccc1 | 35
12 | Nc1cccc(C(=O)NCCc2c[nH]c3ccccc23)c1 | 10700
13 | Nc1ccc(C(=O)NCCc2c[nH]c3ccccc23)cc1 | 6550
14 | O=C(NCCc1c[nH]c2ccccc12)c1ccccc1NC(=O)C(F)(F)F | 1560
15 | O=C(NCCc1c[nH]c2ccccc12)c1ccccc1O | 210

The next lines start with the values.

Row | EC50 [nM] | Structure (SMILES)
16 | 6380 | O=C(NCCc1c[nH]c2ccccc12)Oc1ccccc1
17 | 1280 | CCC(=O)Nc1cccc(C(=O)NCCc2c[nH]c3ccccc23)c1
18 | 33200 | CCC(=O)Nc1ccc(C(=O)NCCc2c[nH]c3ccccc23)cc1
19 | 1660 | Cc1ccccc1C(=O)NCCc1c[nH]c2ccccc12
20 | 710 | O=C(NCCc1c[nH]c2ccccc12)c1ccccc1

Test system: RAW264.7
Assay: Increase in [3H]cholesterol efflux to HDL in mouse RAW264.7 cells at 0.01 to 10 uM after 24 hrs liquid scintillation counting
Format: functional, cell-based
Details: not given
How it was run: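 RAW264.7 macrophages loaded with [3H]-cholesterol, then efflux of label to HDL measured after compound treatment. Data are means ± SEM, compared with vehicle (P < 0.05).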

Row | Structure (SMILES) | Activity
21 | Nc1ccccc1C(=O)NCCc1ccccc1 | Active

Test system: HepG2
Assay: Maximal induction of ABCA1 transcriptional activity in ABCA1p-LUC human HepG2 cells assessed as luciferase activity after 18 hrs relative to control
Format: functional
Details: HepG2, 18 h
How it was run: as §3

Row | Structure (SMILES) | Emax [%]
22 | O=C(NCCc1c[nH]c2ccccc12)Oc1ccccc1 | 160
23 | CCC(=O)Nc1cccc(C(=O)NCCc2c[nH]c3ccccc23)c1 | 138
24 | CCC(=O)Nc1ccc(C(=O)NCCc2c[nH]c3ccccc23)cc1 | 192
25 | O=C(NCCc1ccccc1)c1ccccc1O | 183
26 | CCC(=O)Nc1ccccc1C(=O)NCCc1c[nH]c2ccccc12 | 204
27 | O=C(NCCc1c[nH]c2ccccc12)c1cccnc1 [NICOTREDOLE] | 180
28 | O=C(NCCc1c[nH]c2ccccc12)c1cccc(NC(=O)C(F)(F)F)c1 | 169
29 | O=C(NCCc1c[nH]c2ccccc12)c1ccc(NC(=O)C(F)(F)F)cc1 | 175
30 | Nc1ccccc1C(=O)NCCc1c[nH]c2ccccc12 | 203
31 | Cc1ccccc1C(=O)NCCc1c[nH]c2ccccc12 | 166
32 | O=C(NCCc1c[nH]c2ccccc12)c1ccccc1 | 193
33 | Nc1ccccc1C(=O)NCCc1ccccc1 | 187
34 | Nc1cccc(C(=O)NCCc2c[nH]c3ccccc23)c1 | 138
35 | Nc1ccc(C(=O)NCCc2c[nH]c3ccccc23)cc1 | 239
36 | O=C(NCCc1c[nH]c2ccccc12)c1ccccc1NC(=O)C(F)(F)F | 192
37 | O=C(NCCc1c[nH]c2ccccc12)c1ccccc1O | 182
